Assay results gathered from unrelated publications.
Lines come from different studies, so protocols differ. pIC50: −log10 of the molar value.
CYP2C19: Cytochrome P450 2C19 (CYP2C19, Homo sapiens, UniProt P33261)

With `O=c1[nH]cc(F)c(=O)[nH]1` the viability was 27.3% (A549; cell growth or viability, CCK-8; 50 µM).
The pIC50 of `CSc1ccccc1C(=O)NCCn1cc(C(=O)NCc2cccc(C)n2)c(=O)c2cc3c(cc21)OC(F)(F)O3` is reported as < 4.00 (CYP2C19; enzyme activity, inhibitor; human, liver microsomes; 20 min, without NADPH, with preincubation).
With `CN(CCOc1ccc(CC2SC(=O)NC2=O)cc1)c1ccccn1` (stereo not drawn) the CC50 was 100 µM (A549; cell growth or viability, resazurin; 72 h).
For `C=CCn1c(=O)c2cnc(Nc3ccc(N4CCN(C)CC4)cc3)nc2n1-c1ccc2c(n1)[C@@](O)(CC)CC2`, the clearance was 46 mL/min/kg (dog, plasma; intravenous, 3 mg/kg).
With `O=C(CCCCCCC(=O)Nc1ccccc1)NO` the pIC50 was 5.49 (CYP2C19; enzyme activity, inhibitor, fluorescence).
`NCc1ccc(-c2nn(Cc3ccncc3)c3ccccc23)o1` has a C0 of 1360 ng/mL (male CD-1 mouse, plasma; intravenous, 5 mg/kg).
For `CSc1ccccc1C(=O)NCCn1cc(C(=O)NCc2cccc(C)n2)c(=O)c2cc3c(cc21)OCO3`, the pIC50 was < 4.00 (CYP2C19; enzyme activity, inhibitor; human, liver microsomes; 20 min, without NADPH, with preincubation).
With `CN(C)C(=O)c1cc2cnc(Nc3ccc(-c4ccc5c(=O)cc(N6CCOCC6)oc5c4)cc3)nc2n1C1CCCC1.Cl` the CL/F was 11.7 mL/min/kg (BALB/c mouse, plasma; intravenous, 2 mg/kg).
For `CCC(CC)COC(=O)[C@H](C)N[P@](=O)(OC[C@H]1O[C@@](C#N)(c2ccc3c(N)ncnn23)[C@H](O)[C@@H]1O)Oc1ccccc1`, the CC50 was 25 µM (A549; cell growth or viability, resazurin; 72 h).
The CC50 of `[N-]=[N+]=N[C@]1(CO)O[C@@H](n2ccc(N)nc2=O)[C@@H](F)[C@@H]1O` is reported as > 50 µM (A549; cell growth or viability, ATP luminescence; 72 h).
The Tmax of `C[C@H]1Oc2cc(cnc2N)-c2c(nn(C)c2C#N)CN(C)C(=O)c2ccc(F)cc21` is reported as 1.5 h (male Sprague-Dawley rat, plasma; oral, 5 mg/kg, single dose).
For `OB(O)c1csc2ccccc12`, the viability was > 75% (HFF-1; cell growth or viability, resazurin; 50 µM, 24 h).
